Laboratory results from ChEMBL document CHEMBL3286203, “Reactive oxygen species (ROS) inducible DNA cross-linking agents and their effect on cancer cells and normal lymphocytes” (J Med Chem, 2014).
Calls of active or inactive are those of the source. The rule behind the calls is not given here.

Legend:
UACC-62 = assay: Cytotoxicity against human UACC62 cells assessed as growth inhibition at 10 uM after 48 hrs by SRB assay; assay type: functional, cell-based
Procedure, shortened: (§1)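 NCI-60 DTP human tumour line screen. Cells grown in RPMI 1640 with 5% fetal bovine serum and 2 mM L-glutamine, plated at 5000–40 000 cells/well according to doubling time. Single dose of 10 μM for 48 h at 37 °C, 5% CO2, 95% air, 100% humidity, two plates per line. Read-out is growth percent.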

HCT-116 = assay: Cytotoxicity against human HCT116 cells assessed as growth inhibition at 10 uM after 48 hrs by SRB assay; assay type: functional, cell-based
Procedure, shortened: (§2)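 NCI DTP 60-cell-line screen run at the NCI. Cells were grown in RPMI 1640 with 5% FBS and 2 mM L-glutamine. They were seeded at 5000–40 000 cells/well depending on doubling time and grown in two plates per line. Each was exposed to a single 10 μM dose for 48 h at 37 °C, 5% CO2, 95% air, 100% humidity. Read-out was percent growth.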

K562 = assay: Cytotoxicity against human K562 cells assessed as growth inhibition at 10 uM after 48 hrs by SRB assay; assay type: functional, cell-based; procedure, shortened: as §2
SF-268 = assay: Cytotoxicity against human SF268 cells assessed as growth inhibition at 10 uM after 48 hrs by SRB assay; assay type: functional, cell-based
Procedure, shortened: (§3)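 Single-dose screen run by the NCI Developmental Therapeutics Program (NCI-60). Cells were grown in RPMI 1640 with 5% fetal bovine serum and 2 mM L-glutamine. They were plated at 5000–40 000 cells/well, depending on doubling time. Each line was run in two plates and exposed to 10 μM drug for 48 h at 37 °C, 5% CO2, 100% humidity. Read-out was growth percent.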

HCC 2998 = assay: Cytotoxicity against human HCC2998 cells assessed as growth inhibition at 10 uM after 48 hrs by SRB assay; assay type: functional, cell-based; procedure, shortened: as §2
MDA-MB-231 = assay: Cytotoxicity against human MDA-MB-231 cells assessed as growth inhibition at 10 uM after 48 hrs by SRB assay; assay type: functional, cell-based; procedure, shortened: as §3
A549 = assay: Cytotoxicity against human A549 cells assessed as growth inhibition at 10 uM after 48 hrs by SRB assay; assay type: functional, cell-based; procedure, shortened: as §2
HT-29 = assay: Cytotoxicity against human HT-29 cells assessed as growth inhibition at 10 uM after 48 hrs by SRB assay; assay type: functional, cell-based; procedure, shortened: as §2
NCI-H226 = assay: Cytotoxicity against human NCI-H226 cells assessed as growth inhibition at 10 uM after 48 hrs by SRB assay; assay type: functional, cell-based; procedure, shortened: as §3
OVCAR-5 = assay: Cytotoxicity against human OVCAR5 cells assessed as growth inhibition at 10 uM after 48 hrs by SRB assay; assay type: functional, cell-based; procedure, shortened: as §3
MDA-MB-435 = assay: Cytotoxicity against human MDA-MB-435 cells assessed as growth inhibition at 10 uM after 48 hrs by SRB assay; assay type: functional, cell-based; procedure, shortened: as §3
TK-10 = assay: Cytotoxicity against human TK10 cells assessed as growth inhibition at 10 uM after 48 hrs by SRB assay; assay type: functional, cell-based; procedure, shortened: as §1
SK-MEL-5 = assay: Cytotoxicity against human SK-MEL-5 cells assessed as growth inhibition at 10 uM after 48 hrs by SRB assay; assay type: functional, cell-based; procedure, shortened: as §3
RXF 393 = assay: Cytotoxicity against human RXF393 cells assessed as growth inhibition at 10 uM after 48 hrs by SRB assay; assay type: functional, cell-based; procedure, shortened: as §3
MDA-MB-468 = assay: Cytotoxicity against human MDA-MB-468 cells assessed as growth inhibition at 10 uM after 48 hrs by SRB assay; assay type: functional, cell-based; procedure, shortened: as §3
PC-3 = assay: Cytotoxicity against human PC3 cells assessed as growth inhibition at 10 uM after 48 hrs by SRB assay; assay type: functional, cell-based; procedure, shortened: as §3
MCF7 = assay: Cytotoxicity against human MCF7 cells assessed as growth inhibition at 10 uM after 48 hrs by SRB assay; assay type: functional, cell-based; procedure, shortened: as §3
NCI-H322M = assay: Cytotoxicity against human NCI-H322M cells assessed as growth inhibition at 10 uM after 48 hrs by SRB assay; assay type: functional, cell-based; procedure, shortened: as §3
SK-MEL-2 = assay: Cytotoxicity against human SK-MEL-2 cells assessed as growth inhibition at 10 uM after 48 hrs by SRB assay; assay type: functional, cell-based; procedure, shortened: as §3
SN12C = assay: Cytotoxicity against human SN12C cells assessed as growth inhibition at 10 uM after 48 hrs by SRB assay; assay type: functional, cell-based; procedure, shortened: as §1
786-0 = assay: Cytotoxicity against human 786-0 cells assessed as growth inhibition at 10 uM after 48 hrs by SRB assay; assay type: functional, cell-based; procedure, shortened: as §2
SK-MEL-28 = assay: Cytotoxicity against human SK-MEL-28 cells assessed as growth inhibition at 10 uM after 48 hrs by SRB assay; assay type: functional, cell-based; procedure, shortened: as §3
NCI-H522 = assay: Cytotoxicity against human NCI-H522 cells assessed as growth inhibition at 10 uM after 48 hrs by SRB assay; assay type: functional, cell-based; procedure, shortened: as §3
Hs-578T = assay: Cytotoxicity against human Hs578T cells assessed as growth inhibition at 10 uM after 48 hrs by SRB assay; assay type: functional, cell-based; procedure, shortened: as §2
Malme-3M = assay: Cytotoxicity against human MALME-3M cells assessed as growth inhibition at 10 uM after 48 hrs by SRB assay; assay type: functional, cell-based; procedure, shortened: as §2
RPMI-8226 = assay: Cytotoxicity against human RPMI8226 cells assessed as growth inhibition at 10 uM after 48 hrs by SRB assay; assay type: functional, cell-based; procedure, shortened: as §3
T47D = assay: Cytotoxicity against human T47D cells assessed as growth inhibition at 10 uM after 48 hrs by SRB assay; assay type: functional, cell-based; procedure, shortened: as §1
HCT-15 = assay: Cytotoxicity against human HCT15 cells assessed as growth inhibition at 10 uM after 48 hrs by SRB assay; assay type: functional, cell-based; procedure, shortened: as §2
[1] = Induction of [32P]-labeled 49-mer oligonucleotide duplex DNA 12 with GNC sequence at terminus (unknown origin) interstrand cross-linking at 1 mM after 16 hrs by PAGE in presence of H2O2
Procedure, shortened: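 32P-labelled 12a (1.0 μM) annealed with 1.5 equiv of 12b in 10 mM potassium phosphate pH 7 / 100 mM NaCl (65 °C for 3 min, then slow cooling). Duplex incubated with compound (final 1 μM–5 mM), with or without H2O2, in NaCl and potassium phosphate pH 8 at room temperature for 16 h. Quenched in formamide; 20% denaturing PAGE.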

IGROV-1 = assay: Cytotoxicity against human IGROV1 cells assessed as growth inhibition at 10 uM after 48 hrs by SRB assay; assay type: functional, cell-based; procedure, shortened: as §2
M14 = assay: Cytotoxicity against human M14 cells assessed as growth inhibition at 10 uM after 48 hrs by SRB assay; assay type: functional, cell-based; procedure, shortened: as §2
NCI-H460 = assay: Cytotoxicity against human NCI-H460 cells assessed as growth inhibition at 10 uM after 48 hrs by SRB assay; assay type: functional, cell-based; procedure, shortened: as §3
A498 = assay: Cytotoxicity against human A498 cells assessed as growth inhibition at 10 uM after 48 hrs by SRB assay; assay type: functional, cell-based; procedure, shortened: as §2
DU-145 = assay: Cytotoxicity against human DU145 cells assessed as growth inhibition at 10 uM after 48 hrs by SRB assay; assay type: functional, cell-based; procedure, shortened: as §2
NCI-H23 = assay: Cytotoxicity against human NCI-H23 cells assessed as growth inhibition at 10 uM after 48 hrs by SRB assay; assay type: functional, cell-based; procedure, shortened: as §3
KM12 = assay: Cytotoxicity against human KM12 cells assessed as growth inhibition at 10 uM after 48 hrs by SRB assay; assay type: functional, cell-based; procedure, shortened: as §2
SF-539 = assay: Cytotoxicity against human SF539 cells assessed as growth inhibition at 10 uM after 48 hrs by SRB assay; assay type: functional, cell-based; procedure, shortened: as §3

Compound | growth inhibition (GI) (UACC-62) | growth inhibition (GI) (HCT-116) | growth inhibition (GI) (K562) | growth inhibition (GI) (SF-268) | growth inhibition (GI) (HCC 2998) | growth inhibition (GI) (MDA-MB-231) | growth inhibition (GI) (A549) | growth inhibition (GI) (HT-29) | growth inhibition (GI) (NCI-H226) | growth inhibition (GI) (OVCAR-5) | growth inhibition (GI) (MDA-MB-435) | growth inhibition (GI) (TK-10) | growth inhibition (GI) (SK-MEL-5) | growth inhibition (GI) (RXF 393) | growth inhibition (GI) (MDA-MB-468) | growth inhibition (GI) (PC-3) | growth inhibition (GI) (MCF7) | growth inhibition (GI) (NCI-H322M) | growth inhibition (GI) (SK-MEL-2) | growth inhibition (GI) (SN12C) | also measured
CC1(C)OB(c2ccc(N(CCCl)CCBr)cc2)OC1(C)C | Active | Active | Active | Active | Active | Active | Active | Active | Active | Active | Active | Active | Active | Active | Active | Active | Active | Active | Active | Active | growth inhibition (GI) (786-0): Active; growth inhibition (GI) (SK-MEL-28): Active; growth inhibition (GI) (NCI-H522): Active; growth inhibition (GI) (Hs-578T): Active; growth inhibition (GI) (Malme-3M): Active; growth inhibition (GI) (RPMI-8226): Active; growth inhibition (GI) (T47D): Active; growth inhibition (GI) (HCT-15): Active; Activity [1]: 37%; growth inhibition (GI) (IGROV-1): Active; growth inhibition (GI) (M14): Active; growth inhibition (GI) (NCI-H460): Active; growth inhibition (GI) (A498): Active; growth inhibition (GI) (DU-145): Active; growth inhibition (GI) (NCI-H23): Active; growth inhibition (GI) (KM12): Active; growth inhibition (GI) (SF-539): Active
CC1(C)OB(c2ccc(N(CCCl)CCCl)cc2)OC1(C)C | Active | Active | Active | Active | Active | Active | Active | Active | Active | Active | Active | Active | Active | Active | Active | Active | Active | Active | Active | Active | growth inhibition (GI) (786-0): Active; growth inhibition (GI) (SK-MEL-28): Active; growth inhibition (GI) (NCI-H522): Active; growth inhibition (GI) (Hs-578T): Active; growth inhibition (GI) (Malme-3M): Active; growth inhibition (GI) (RPMI-8226): Active; growth inhibition (GI) (T47D): Active; growth inhibition (GI) (HCT-15): Active; Activity [1]: 37%; growth inhibition (GI) (IGROV-1): Active; growth inhibition (GI) (M14): Active; growth inhibition (GI) (NCI-H460): Active; growth inhibition (GI) (A498): Active; growth inhibition (GI) (DU-145): Active; growth inhibition (GI) (NCI-H23): Active; growth inhibition (GI) (KM12): Active; growth inhibition (GI) (SF-539): Active
